High-throughput results deposited in PubChem by Broad Institute.
CAL PDZ FP-1: untagged CAL PDZ binding inhibitors, primary screen, biochemical, fluorescence polarization, HTS. Golgi-associated PDZ and coiled-coil motif-containing protein (Homo sapiens), Q9HD26. purified CAL PDZ, TMR-peptide fluorescence polarization, 1 h. inhibition, % at 24.9 µM. 300,000 compounds, 0.92% hits. AID 602252, 2012;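 active means mean inhibition of at least 30% with at least half of replicates also reaching 30%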;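 further: 0% = DMSO neutral control and 100% = excess unlabeled competitor peptide PRC23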
CAL PDZ FP-2: CAL PDZ peptide-binding inhibitors, primary screen, biochemical, fluorescence polarization, Cer-tagged CAL PDZ, HTS | Golgi-associated PDZ and coiled-coil motif-containing protein (Homo sapiens), Q9HD26 | purified CAL PDZ, TMR-peptide fluorescence polarization, 1 h | inhibition, % at 20 µM | 330,000 compounds, 0.02% hits | AID 504414, 2011;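 active means highest replicate inhibition of at least 40%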;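 further: plate controls were DMSO neutral control wells for no effect and unlabeled competitor peptide control wells for full effect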
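Assay system – tagged CAL PDZ protein CerCALP, purified · Timing – 1 h at RT · Compound – single point, 20 µM · Measured by – fluorescence polarization from S- and P-plane intensities, G-factor corrected · Evaluation – inhibition from polarization loss · Probe or stimulus – TMR reporter peptide T*-PRC34 · Buffer or medium – pH 7.4 phosphate-saline buffer, reducing agent, detergent, IgG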
PDI inh: inhibitors of human PDI, primary screen, biochemical, turbidity, single point, plate reader; PDI insulin aggregation turbidity, A650, 90 min; inhibition, % at 10 µM; 350,000 compounds, 0.052% hits;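 active means mean inhibition across replicates of 30% or more, whatever share of single replicates reach that level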
RAD52 anneal inh: RAD52 DNA annealing inhibitors, primary screen, biochemical, FRET, single point, set 2; DNA repair protein RAD52 homolog (Homo sapiens), P43351; 360,000 compounds, 0.46% hits; inhibition, % at 18.7 µM; AID 651710, 2012; recombinant RAD52 DNA annealing, FRET fluorescence;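 active means every replicate showing at least 50% inhibition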
Target sequence (P43351 whole entry, looked up): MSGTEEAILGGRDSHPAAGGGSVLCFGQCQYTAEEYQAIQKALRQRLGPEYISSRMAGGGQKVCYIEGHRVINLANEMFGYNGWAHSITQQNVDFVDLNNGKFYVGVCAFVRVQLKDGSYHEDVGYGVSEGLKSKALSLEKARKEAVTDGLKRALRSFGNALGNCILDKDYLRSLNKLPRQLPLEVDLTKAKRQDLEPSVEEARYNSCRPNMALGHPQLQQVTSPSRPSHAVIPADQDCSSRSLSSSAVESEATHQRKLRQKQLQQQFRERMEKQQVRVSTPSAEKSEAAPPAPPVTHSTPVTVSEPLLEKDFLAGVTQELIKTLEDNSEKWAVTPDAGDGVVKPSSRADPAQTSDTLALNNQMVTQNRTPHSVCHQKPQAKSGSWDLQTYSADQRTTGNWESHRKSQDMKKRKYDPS
RAD54 inh: inhibitors of human RAD54 branch migration, primary screen, biochemical, fluorescence, single point; inhibition, % at 10.4 µM; RAD54 Holliday junction branch migration, FAM/BHQ fluorescence; 360,000 compounds, 0.14% hits; DNA repair and recombination protein RAD54-like (Homo sapiens), Q92698;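 active means mean normalized replicate activity at least 40 and at least half of replicates scoring 40 or more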;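 further: 0% = median of neutral control wells and 100% = median of positive control wells; inhibitors cause a drop in the FAM fluorescence signal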
ERp5 inh: inhibitors of ERp5-driven insulin aggregation, primary screen, biochemical, turbidity, absorbance 650 nm, single point. 350,000 compounds, 0.05% hits. AID 651711, 2012. Protein disulfide-isomerase A6 (Homo sapiens), Q15084. inhibition, % at 9.99 µM. 90 min;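 active means mean replicate inhibition above about 25%, with every replicate also reaching it, limit read from the data, passing the limit was not always enough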
* hit, by the source's call; . = no result shown; + = active, no number. An excerpt weighted towards active compounds, which were near 1% of everything screened.

SMILES	CAL PDZ FP-1	CAL PDZ FP-2	PDI inh	RAD52 anneal inh	RAD54 inh	ERp5 inh
O=C(C[C@@H]1CC[C@@H](NC(=O)c2ccncc2)[C@H](CO)O1)NCCc1ccncc1	.	.	.	0	-2	-2
CCSc1nnc(-c2ccncc2)o1	-3	0	-5	.	-5	.
CCOC(=O)c1c(NC(=O)CN2CCC(C)CC2)sc(C)c1C	45*	11	2	-5	6	-4
COc1ccc(CNC(=O)C2CCCN(S(=O)(=O)c3cc(C)ccc3OC)C2)cc1 (centres undefined)	.	-1	3	.	0	.
O=C(Nc1cccc(S(=O)(=O)N2CCCCC2)c1)c1ccc(OCC2CCCO2)cc1 (centres undefined)	-5	0	-1	-10	5	-1
Cc1noc(C)c1S(=O)(=O)Nc1ccc2c(c1)C(=O)N([C@@H](C)CO)C[C@H](C)[C@H](CN(C)S(=O)(=O)c1ccc(F)cc1)OCCCC[C@H](C)O2	.	.	.	81*	-4	7
COCC(=O)Nc1ccc2c(c1)OC[C@H](C)N(CCc1ccccc1)C[C@H](C)[C@H](OC)CN(C)C2=O	.	.	.	-5	4	4
CNC(=O)C[C@@H]1CC[C@H]2[C@H](COc3ccc(NC(=O)Nc4cccc(F)c4)cc3C(=O)N2C)O1	.	.	.	.	0	.
Cc1ccc(-c2nc(C)sc2CC(=O)OCC(=O)Nc2ccc(F)c(Cl)c2)cc1	54*	-2	-2	-16	-5	2
COc1ccccc1/C=C/C=N/NC(=O)c1cc(-c2ccc(C)o2)[nH]n1	62*	-4	4	-44	.	-7
O=C(CC1CC1)N[C@H]1CC[C@@H](CCNS(=O)(=O)c2ccc(F)cc2)O[C@H]1CO	.	.	.	-2	8	0
CCCNc1nc2c(c(=O)[nH]c(=O)n2C)n1Cc1cccc(Br)c1	36*	.	1	.	-3	.
Cc1ccc(C(C)C)c(OC/C(O)=C(\C#N)c2nc3ccccc3[nH]2)c1	63*	0	1	-5	.	0
CCC(=O)N1CC2(C1)[C@H](c1ccc(-c3ccc(F)cc3)cc1)[C@H](CO)N2C(=O)CC	.	.	.	3	.	0
COc1cc(C2C(C#N)=C(N)N(N(C)C)C3=C2C(=O)CC(C)(C)C3)cc(OC)c1OC (centres undefined)	44*	-1	3	11	.	3
C[C@H]1CN([C@@H](C)CO)C(=O)Cc2cc(NS(=O)(=O)c3cn(C)cn3)ccc2O[C@H]1CN(C)C(=O)Nc1cccc2ccccc12	.	.	.	-11	-5	-1
COc1ccc2c3c(n(C)c2c1)[C@H](CO)NCC31CCN(Cc2cc(-c3ccccc3)on2)CC1	.	.	.	67*	.	10
Cc1cccc(NC(=O)CCS(=O)(=O)c2ccccc2)c1	62*	-3	-3	1	.	4
C[C@H](CO)N1C[C@H](C)[C@@H](CN(C)S(=O)(=O)c2cccs2)Oc2ccc(NS(=O)(=O)c3ccc(F)cc3)cc2CC1=O	.	.	.	-13	2	-1
CCOC(=O)C1CCCN(C(=O)/C(=C/c2ccco2)NC(=O)c2ccccc2)C1 (centres undefined)	.	-2	-1	-37	-13	3
Cc1sc2nc(COC(=O)c3cccc(OC(F)F)c3)[nH]c(=O)c2c1C	56*	0	0	-23	-3	-4
NC(=O)CSc1nc2cc(S(=O)(=O)N3CCOCC3)ccc2o1	0	0	-1	-9	-1	2
O=S(=O)(c1cccs1)N1CCCCN2[C@H](CO)[C@H](c3ccc(C4=CCCCC4)cc3)[C@H]2C1	.	.	.	57*	-3	-2
O=C(Nc1ccc(C(F)(F)F)cc1)N1C[C@@H]2N[C@H](C1)C2c1ccc(/C=C/c2ccccc2)cc1 (some centres undefined)	.	.	.	65*	.	-3
CN1C(=O)c2cc(NC(=O)Nc3ccc(Cl)cc3)ccc2OC[C@@H]2O[C@@H](CC(=O)NCCN3CCCCC3)CC[C@@H]21	.	.	.	57*	7	-2
SMILES	CAL PDZ FP-1	CAL PDZ FP-2	PDI inh	RAD52 anneal inh	RAD54 inh	ERp5 inh
COc1ccc(S(=O)(=O)N2CCOCC2)cc1NC(=O)CN1CCCCCC1	36*	32	0	-22	2	2
COCC#Cc1cnc2c(c1)C(=O)N([C@@H](C)CO)C[C@H](C)[C@H](CN(C)S(=O)(=O)c1ccccc1)O2	.	.	.	4	-4	0
CN(CC1CCCO1)S(=O)(=O)c1ccc(C(=O)N2CCN(c3ccccc3)CC2)cc1 (centres undefined)	+	0	8	-4	.	7
Cc1[nH]c2ccccc2c1C(=O)CSc1ccccc1	-2	0	-7	.	-1	.
COC(=O)Cc1nnc(Nc2cccc(C)c2)c2ccccc12	30*	-1	-2	-13	-5	1
Cc1c(N(C)S(=O)(=O)c2ccc(Cl)c(C(=O)NCC(C)(C)N3CCOCC3)c2)c(=O)n(-c2ccccc2)n1C	35*	-1	-4	-11	-1	-2
C[C@H]1CN([C@@H](C)CO)S(=O)(=O)c2ccc(C#Cc3ccc(F)cc3)cc2O[C@@H]1CN(C)C(=O)CN(C)C	.	.	.	65*	7	4
Cc1cc(C)n2c(SCC(=O)N(CC(C)C)c3c(N)n(CC(C)C)c(=O)[nH]c3=O)nnc2n1	70*	-1	-2	-87	.	-1
CN1c2ccc(-c3ccccc3F)cc2[C@@H]2[C@@H](CCN2C(=O)Nc2ccc(F)cc2)[C@@H]1CO	.	.	.	.	14	.
CC(=O)Nc1ccc2c(c1)C(=O)N(C)[C@H]1CC[C@H](CC(=O)NCC3CC3)O[C@@H]1CO2	.	.	.	1	3	91*
